Legend:
[1] = test system: SARS-CoV-2; assay type: cell-based
[2] = test system: SARS-CoV-2; settings: COVID-19 patients, on the 6th day; cited from earlier work
[3] = In vivo acute toxicity assay; settings: oral 230 mg/kg twice a day
In short: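 Test compounds as sulfate salts, dissolved in physiological saline. Mice (25 g) were fasted overnight: 16 male and 16 female in four groups (n = 8), male and female vehicle controls and male and female test groups. They were dosed intragastrically with vehicle or 230 mg/kg twice a day. Death, daily behaviour and body weight were monitored for 20 days, and survival was plotted as curves.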

Compound: CCC(CC)COC(=O)[C@H](C)N[P@](=O)(OC[C@H]1O[C@@](C#N)(c2ccc3c(N)ncnn23)[C@H](O)[C@@H]1O)Oc1ccccc1 [Remdesivir, reference compound]
- inhibition of the occurrence of lesions (CPE) [1]: completely inhibited

Compound: CCN(CCO)CCCC(C)Nc1ccnc2cc(Cl)ccc12.O=S(=O)(O)O (racemic) [Rac-HCQ, hydroxychloroquine, reference compound]
- inhibition of cytopathic changes caused by the virus [1]: complete inhibition
- nasopharyngeal swab virus negative rate [2]: 57.1%

Compound: (R)-2-((4-((7-chloroquinolin-4-yl) amino) pentyl) (ethyl) amino) ethan-1-ol sulfate [R-HCQ]
- inhibition of cytopathic changes caused by the virus [1]: complete inhibition
- tolerability in mice compared to Rac-HCQ and S-HCQ [3]: better tolerated
- day until which mice performed well ([3]; monitored 20 days): 12 dpd

Compound: (S)-2-((4-((7-chloroquinolin-4-yl) amino) pentyl) (ethyl) amino) ethan-1-ol sulfate [S-HCQ]
- inhibition of cytopathic changes caused by the virus [1]: complete inhibition
- day at which mice appeared malaise ([3]; monitored 20 days): 9 dpd

Source: article PMC8606320 (Bioorganic & Medicinal Chemistry, 2021)
